Measured values taken from ChEMBL document CHEMBL1155439, “Transient receptor potential ankyrin 1 (TRPA1) channel as emerging target for novel analgesics and anti-inflammatory agents” (J Med Chem, 2010).

How the values were obtained:
[1] = target: T1, Transient receptor potential cation channel subfamily A member 1 (Homo sapiens, UniProt O75762); test: Antagonist activity at TRPA1 channel; format: functional
[2] = target: T1, Transient receptor potential cation channel subfamily A member 1; test: Antagonist activity at TRPA1 channel at 10 uM; format: functional
[3] = target: T1, Transient receptor potential cation channel subfamily A member 1; test: Antagonist activity at TRPA1 channel at 1 uM; format: functional
[4] = target: T1, Transient receptor potential cation channel subfamily A member 1; test: Activation of TRPA1 channel
How it was run: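 Cell lines transfected with TRPA1 and loaded with a calcium-sensitive dye, read on FLIPR. Calcium influx is counted as the change in fluorescence above background. Each material was tested by preincubation or by direct addition. Calcium counts are expressed as a percentage of the control calcium count.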

[5] = target: T1, Transient receptor potential cation channel subfamily A member 1; test: Agonist activity at human TRPA1 channel expressed in CHO cells assessed as increase in intracellular calcium levels; format: functional, cell-based
[6] = target: T1, Transient receptor potential cation channel subfamily A member 1; test: Agonist activity at human TRPA1 channel expressed in HEK293 cells assessed as increase in membrane currents; format: functional, cell-based
[7] = target: T1, Transient receptor potential cation channel subfamily A member 1; test: Antagonist activity at human TRPA1 channel expressed in CHO cells assessed as inhibition of cinnamaldehyde-induced intracellular calcium influx; format: functional, cell-based
[8] = target: T2, Transient receptor potential cation channel subfamily A member 1 (Rattus norvegicus, UniProt Q6RI86); test: Agonist activity at rat TRPA1 channel expressed in HEK293 cells assessed as increase in intracellular calcium influx; format: functional, cell-based
[9] = target: Transient receptor potential cation channel subfamily A member 1 (Mus musculus, UniProt Q8BLA8); test: Agonist activity at mouse TRPA1 channel expressed in CHO cells assessed as increase in intracellular calcium influx; format: functional, cell-based
[10] = target: T1, Transient receptor potential cation channel subfamily A member 1; test: Antagonist activity at human TRPA1 channel assessed as inhibition of allyl isothiocyanate-induced intracellular calcium influx; format: functional, cell-based
[11] = target: T1, Transient receptor potential cation channel subfamily A member 1; test: Agonist activity at human TRPA1 channel expressed in HEK293 cells assessed as increase in intracellular calcium influx; format: functional, cell-based
[12] = target: Transient receptor potential cation channel subfamily M member 8 (Homo sapiens, UniProt Q7Z2W7); test: Activation of TRPM8 channel
[13] = target: Transient receptor potential cation channel subfamily V member 1 (Rattus norvegicus, UniProt O35433); test: Activation of rat TRPV1 channel
[14] = target: T2, Transient receptor potential cation channel subfamily A member 1; test: Agonist activity at TRPA1 channel in rat DRG neurons assessed as increase in intracellular calcium influx; format: functional, cell-based
[15] = target: T1, Transient receptor potential cation channel subfamily A member 1; test: Activation of human TRPA1 channel

Transient receptor potential cation channel subfamily A member 1 (Mus musculus, UniProt Q8BLA8), sequence (Q8BLA8 whole entry): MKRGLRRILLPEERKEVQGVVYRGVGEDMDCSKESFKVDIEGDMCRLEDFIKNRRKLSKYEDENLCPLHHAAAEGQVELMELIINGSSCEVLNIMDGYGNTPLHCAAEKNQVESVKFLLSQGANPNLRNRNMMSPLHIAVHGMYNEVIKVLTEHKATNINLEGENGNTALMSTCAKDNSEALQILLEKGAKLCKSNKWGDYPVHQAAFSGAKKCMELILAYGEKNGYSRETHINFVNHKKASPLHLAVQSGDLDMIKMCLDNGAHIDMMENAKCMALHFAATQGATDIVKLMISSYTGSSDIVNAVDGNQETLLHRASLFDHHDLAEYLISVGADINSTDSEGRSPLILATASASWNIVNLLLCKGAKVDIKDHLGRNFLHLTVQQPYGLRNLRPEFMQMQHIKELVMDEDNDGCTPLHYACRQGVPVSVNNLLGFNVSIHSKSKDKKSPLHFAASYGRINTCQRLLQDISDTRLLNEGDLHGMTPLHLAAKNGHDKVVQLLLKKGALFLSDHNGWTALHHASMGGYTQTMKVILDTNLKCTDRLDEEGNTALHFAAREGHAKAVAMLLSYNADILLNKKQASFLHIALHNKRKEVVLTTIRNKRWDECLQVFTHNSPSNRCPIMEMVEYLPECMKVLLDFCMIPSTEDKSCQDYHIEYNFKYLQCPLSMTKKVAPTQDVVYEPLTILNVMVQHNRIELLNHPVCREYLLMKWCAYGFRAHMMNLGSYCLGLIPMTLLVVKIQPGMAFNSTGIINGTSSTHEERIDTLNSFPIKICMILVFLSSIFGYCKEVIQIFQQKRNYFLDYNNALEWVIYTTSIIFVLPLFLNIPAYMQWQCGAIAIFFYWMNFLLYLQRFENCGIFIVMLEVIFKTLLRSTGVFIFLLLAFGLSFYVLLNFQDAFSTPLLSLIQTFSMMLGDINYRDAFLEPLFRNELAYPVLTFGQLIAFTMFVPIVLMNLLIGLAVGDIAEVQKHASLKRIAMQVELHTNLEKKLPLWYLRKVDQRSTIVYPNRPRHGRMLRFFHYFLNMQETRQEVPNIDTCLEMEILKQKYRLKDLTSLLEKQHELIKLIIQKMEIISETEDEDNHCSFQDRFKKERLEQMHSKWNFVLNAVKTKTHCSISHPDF
T2 sequence (Q6RI86 whole entry): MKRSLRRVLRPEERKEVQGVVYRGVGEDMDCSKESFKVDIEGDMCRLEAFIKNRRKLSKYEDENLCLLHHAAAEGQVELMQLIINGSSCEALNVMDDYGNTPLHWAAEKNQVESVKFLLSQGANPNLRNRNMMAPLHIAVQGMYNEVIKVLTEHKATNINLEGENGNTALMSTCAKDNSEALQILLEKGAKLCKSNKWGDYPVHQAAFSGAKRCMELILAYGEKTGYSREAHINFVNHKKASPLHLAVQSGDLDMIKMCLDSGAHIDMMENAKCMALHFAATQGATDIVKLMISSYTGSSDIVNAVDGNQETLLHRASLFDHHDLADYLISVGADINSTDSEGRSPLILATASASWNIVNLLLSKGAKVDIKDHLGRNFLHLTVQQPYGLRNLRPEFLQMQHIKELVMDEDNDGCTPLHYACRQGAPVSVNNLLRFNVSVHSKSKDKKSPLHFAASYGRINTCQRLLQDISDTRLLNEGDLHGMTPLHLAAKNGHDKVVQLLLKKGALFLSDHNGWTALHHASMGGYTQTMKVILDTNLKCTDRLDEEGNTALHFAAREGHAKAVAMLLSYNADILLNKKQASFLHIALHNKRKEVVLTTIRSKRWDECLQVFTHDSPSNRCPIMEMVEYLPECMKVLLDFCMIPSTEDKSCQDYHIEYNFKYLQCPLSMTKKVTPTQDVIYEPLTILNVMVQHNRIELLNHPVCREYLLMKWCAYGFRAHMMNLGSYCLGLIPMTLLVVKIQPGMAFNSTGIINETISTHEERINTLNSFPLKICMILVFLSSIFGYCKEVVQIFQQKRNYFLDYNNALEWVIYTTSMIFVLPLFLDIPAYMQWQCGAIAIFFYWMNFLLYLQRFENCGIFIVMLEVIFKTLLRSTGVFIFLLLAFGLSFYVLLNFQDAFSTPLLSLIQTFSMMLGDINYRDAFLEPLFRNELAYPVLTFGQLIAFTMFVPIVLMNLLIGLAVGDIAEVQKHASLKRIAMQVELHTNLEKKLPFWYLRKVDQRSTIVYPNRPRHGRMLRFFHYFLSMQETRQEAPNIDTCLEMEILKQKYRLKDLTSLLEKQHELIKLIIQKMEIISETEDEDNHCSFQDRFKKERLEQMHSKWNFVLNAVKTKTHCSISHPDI
T1 sequence (O75762 whole entry): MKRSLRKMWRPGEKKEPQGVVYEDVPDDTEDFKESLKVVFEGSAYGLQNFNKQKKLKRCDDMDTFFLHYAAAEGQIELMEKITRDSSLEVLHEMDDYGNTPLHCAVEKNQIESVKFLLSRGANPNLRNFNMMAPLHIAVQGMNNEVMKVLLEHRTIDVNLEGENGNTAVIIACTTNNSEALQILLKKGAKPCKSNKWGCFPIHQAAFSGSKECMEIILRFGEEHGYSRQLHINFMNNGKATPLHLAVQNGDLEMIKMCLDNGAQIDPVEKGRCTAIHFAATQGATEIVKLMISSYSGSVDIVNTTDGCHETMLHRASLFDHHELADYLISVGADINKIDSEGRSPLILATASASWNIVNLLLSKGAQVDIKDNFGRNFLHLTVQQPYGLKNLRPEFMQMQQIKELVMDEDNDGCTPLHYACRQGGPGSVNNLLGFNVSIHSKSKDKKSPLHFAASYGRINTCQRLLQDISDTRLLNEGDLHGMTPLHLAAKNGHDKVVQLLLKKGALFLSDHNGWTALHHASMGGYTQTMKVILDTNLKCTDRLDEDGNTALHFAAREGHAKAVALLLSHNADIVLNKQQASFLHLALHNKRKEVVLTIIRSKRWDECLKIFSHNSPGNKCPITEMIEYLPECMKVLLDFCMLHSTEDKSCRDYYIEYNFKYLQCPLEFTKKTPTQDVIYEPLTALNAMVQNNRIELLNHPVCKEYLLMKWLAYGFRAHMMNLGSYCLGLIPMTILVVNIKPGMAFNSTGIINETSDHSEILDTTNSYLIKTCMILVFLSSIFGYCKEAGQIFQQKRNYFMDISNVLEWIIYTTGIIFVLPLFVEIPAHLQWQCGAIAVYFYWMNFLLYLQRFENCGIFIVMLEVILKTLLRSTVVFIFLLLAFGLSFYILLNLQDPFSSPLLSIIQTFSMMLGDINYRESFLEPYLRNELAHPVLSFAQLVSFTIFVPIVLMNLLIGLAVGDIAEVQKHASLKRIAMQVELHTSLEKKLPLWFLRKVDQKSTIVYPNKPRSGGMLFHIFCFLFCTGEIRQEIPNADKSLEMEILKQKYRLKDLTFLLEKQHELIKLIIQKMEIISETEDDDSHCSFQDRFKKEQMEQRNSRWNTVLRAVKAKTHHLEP
Transient receptor potential cation channel subfamily V member 1, sequence (O35433 whole entry): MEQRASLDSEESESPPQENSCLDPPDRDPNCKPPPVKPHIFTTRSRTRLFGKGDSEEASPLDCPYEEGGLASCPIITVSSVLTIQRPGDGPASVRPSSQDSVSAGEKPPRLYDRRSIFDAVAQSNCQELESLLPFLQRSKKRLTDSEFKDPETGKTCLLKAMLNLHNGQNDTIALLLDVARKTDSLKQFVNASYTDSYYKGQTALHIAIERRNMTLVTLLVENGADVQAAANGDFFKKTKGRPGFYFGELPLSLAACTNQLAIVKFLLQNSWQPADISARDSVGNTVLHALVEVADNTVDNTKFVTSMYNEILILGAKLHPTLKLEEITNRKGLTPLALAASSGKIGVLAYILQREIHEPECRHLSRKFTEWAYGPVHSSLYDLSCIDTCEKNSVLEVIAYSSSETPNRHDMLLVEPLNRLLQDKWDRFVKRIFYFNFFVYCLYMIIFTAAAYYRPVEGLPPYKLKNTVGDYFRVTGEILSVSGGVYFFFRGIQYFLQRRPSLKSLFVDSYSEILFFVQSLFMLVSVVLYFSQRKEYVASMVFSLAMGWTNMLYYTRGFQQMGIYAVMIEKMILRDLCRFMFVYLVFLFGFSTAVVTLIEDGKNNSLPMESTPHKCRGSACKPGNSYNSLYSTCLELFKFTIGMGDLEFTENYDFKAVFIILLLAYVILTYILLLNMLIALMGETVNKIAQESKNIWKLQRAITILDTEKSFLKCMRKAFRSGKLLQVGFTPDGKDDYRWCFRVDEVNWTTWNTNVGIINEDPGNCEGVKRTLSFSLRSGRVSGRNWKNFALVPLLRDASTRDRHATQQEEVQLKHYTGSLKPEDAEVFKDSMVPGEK

CN1C(=O)c2cccc(CC(=O)Nc3nc(-c4ccc(Cl)c(Cl)c4)cs3)c2C1=O
IC50 [1]: 0.25 µM | inhibition [2]: 98% | inhibition [3]: 86%

CCCCC[C@H](O)/C=C/[C@H]1C=CC(=O)[C@@H]1C/C=C\CCCC(=O)O [PROSTAGLANDIN A2]
EC50 [4]: 24 µM

C=CCSCC=C [DIALLYL SULFIDE]
EC50 [5]: 254 µM

S=C=NCc1ccccc1 [BENZYL ISOTHIOCYANATE]
EC50 [4]: 0.319 µM

CN1C(=O)c2cccc(CC(=O)Nc3nc(-c4ccc(Cl)cc4)cs3)c2C1=O
IC50 [1]: 0.5 µM | inhibition [2]: 93% | inhibition [3]: 39%

O=C(O)/C=C1/C(=O)N(CC2CCC2)c2c(F)cccc21
EC50 [6]: 1.16 µM

CCC(=N\O)/C(C)=C/c1ccc(C(F)(F)F)nc1
IC50 [7]: > 100 µM

CC(C)CCC(=O)c1ccoc1 [PERILLAKETONE]
EC50 [4]: 19.7 µM

CCCCCc1cc(O)c(C/C=C(\C)CCC=C(C)C)c(O)c1 [CANNABIGEROL]
EC50 [8]: 3.4 µM

CO/C(O)=C1\C(C)=NC(C)=C([N+](=O)[O-])[C@@H]1c1ccccc1C(F)(F)F
EC50 [9]: 20.8 µM

CC(C)c1ccc(NC(=O)Cc2cccc3c2C(=O)N(C)C3=O)cc1
inhibition [2]: 21% | inhibition [3]: 18%

CC(C)=CCC/C(C)=C/CC/C(C)=C/CSc1ccccc1C(=O)O [SALIRASIB]
EC50 [5]: 5 µM

COc1cccc(-c2csc(NC(=O)Cn3cnc4c3c(=O)n(C)c(=O)n4C)n2)c1
IC50 [10]: < 1 µM

Cc1ccc(N=C=O)cc1N=C=O [TOLUENE DIISOCYANATE]
EC50 [11]: 10 µM

CCc1ccc(-c2csc(NC(=O)Cn3cnc4c3c(=O)n(C)c(=O)n4C)n2)cc1
IC50 [10]: < 1 µM

CC1(C)CCC[C@@]2(C)[C@H]1CC[C@@]1(CO1)[C@@H]2CC/C=C(/C=O)CC=O [MIOGADIAL]
EC50 [5]: 0.2 µM

CCCCC/C=C/C=C1/C(=O)C=C[C@@H]1C/C=C\CCCC(=O)O
EC50 [4]: 5.6 µM

C/C=C/C=O [CROTONALDEHYDE]
EC50 [4]: 16 µM

CN1C(=O)c2cccc(CC(=O)Nc3nc(-c4ccc(I)cc4)cs3)c2C1=O
IC50 [1]: < 0.25 µM | inhibition [2]: 95% | inhibition [3]: 76%

CC(C)CN1C(=O)/C(=C/C(=O)O)c2cc(F)ccc21
EC50 [6]: 4.63 µM

O=C1NC(c2cccc([N+](=O)[O-])c2)=CCN1c1ccccc1O [ICILLIN]
EC50 [11]: 100 µM | EC50 [12]: 0.06 µM

O=C(O)/C=C1/C(=O)N(CC2CCCC2)c2ccccc21
EC50 [6]: 3 µM

CN(C)C(=O)/C=C1/C(=O)N(CC2CCCC2)c2c(F)cccc21
EC50 [6]: 3.76 µM

CC1(C)CCC[C@]2(C)[C@@H](CC/C=C(/C=O)CC=O)[C@@H](C=O)CC[C@@H]12 [MIOGATRIAL]
EC50 [5]: 0.13 µM

Cn1c(=O)c2c(ncn2CC(=O)Nc2nc(-c3ccc(Br)cc3)cs2)n(C)c1=O
IC50 [10]: < 1 µM

C=CCS[S+]([O-])CC=C (stereo unspecified) [ALLICIN]
EC50 [13]: 51.2 µM

CC(C)=CCC/C(C)=C/CC/C(C)=C/CSCC(=O)O [FARNESYLTHIOACETIC ACID]
EC50 [5]: 90 µM

Cn1c(=O)c2c(ncn2CC(=O)Nc2nc(-c3cccc(Cl)c3)cs2)n(C)c1=O
IC50 [10]: < 1 µM

Cn1c(=O)c2c(ncn2CC(=O)Nc2nc(-c3ccccc3F)cs2)n(C)c1=O
IC50 [10]: < 1 µM

Cc1cc(-c2csc(NC(=O)Cc3cccc4c3C(=O)N(C)C4=O)n2)ccc1Cl
IC50 [1]: 0.25 µM | inhibition [2]: 91% | inhibition [3]: 83%

CCCCCC(O)/C=C/C=O (stereo unspecified) [4-HYDROXYNON-2-ENAL]
EC50 [14]: 19.9 µM

COC(=O)C1=C(C)NC(C)=C(C(=O)OC)C1c1ccccc1[N+](=O)[O-] [NIFEDIPINE]
EC50 [9]: 0.4 µM

COC(=O)C1=C(C)NC(C)=C([N+](=O)[O-])C1c1ccccc1C(F)(F)F (stereo unspecified)
EC50 [9]: 32.7 µM

O=C(O)/C=C1/C(=O)N(CC2CCCCC2)c2ccccc21
EC50 [6]: 4.4 µM

CN1C(=O)c2cccc(CC(=O)Nc3nc(-c4cc(F)c(OC(F)F)c(F)c4)cs3)c2C1=O
inhibition [2]: 99% | inhibition [3]: 92%

CCC(CC)CN1C(=O)/C(=C/C(=O)N2CCOCC2)c2cccc(F)c21
EC50 [6]: 1.29 µM

CCCCCC(=O)/C=C/C=O
EC50 [15]: 1.9 µM

CO/C(O)=C1\C(C)=NC(C)=C([N+](=O)[O-])[C@H]1c1ccccc1C(F)(F)F
EC50 [9]: 41.5 µM

C=C(C)[C@@H]1CCC(C)=C[C@H]1c1c(O)cc(CCCCC)c(C(=O)O)c1O [CANNABIDIOLIC ACID]
EC50 [8]: 12 µM

CCC(=N\O)/C(C)=C/c1cnccc1C
IC50 [7]: > 100 µM
